Experimental data published in ChEMBL document CHEMBL1121519, “Basic antiinflammatory compounds. N,N',N''-Trisubstituted guanidines” (J Med Chem, 1980).

Assays:
[1] = Lethal dose in mice determined by Litchfield and Wilcoxon methods after peroral administration.; type: toxicity, organism-based; conditions: mouse, in vivo, po
Procedure, shortened: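 Median lethal dose found after oral dosing of mice, four mice per dose level, and calculated by the Litchfield–Wilcoxon method.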

[2] = target: Cyclooxygenase (Bos taurus) (UniProt O62664+O62698); experiment: Inhibition of prostaglandin synthetase in bovine seminal vesicle microsomes using Beckman liquid scintillation counter at 10 e-5 M; conditions: Microsome
Rattus norvegicus = experiment: Percent inhibition of carrageenan paw edema in rat, administered orally at a dose of one tenth of oral lethal dose in mice; type: functional
Procedure, shortened: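 1 h later, 0.1 mL of 1% carrageenan was injected into the right hind-paw plantar tissue. Paw swelling was measured by mercury-displacement plethysmometry 3 h after carrageenan, compared with controls.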

Row | Compound | LD50 [1] | inhibition [2] | Inhibition (Rattus norvegicus)
1 | Cc1cc(N/C(=N/C2CCCCC2)Nc2c(C)noc2C)c2ccccc2n1 | > 1000 mg/kg | 19.3% | 17%
2 | Cc1ccc2nc(C)cc(N/C(=N/C(C)(C)C)Nc3nccs3)c2c1 | > 1000 mg/kg | -7.5% | 42%
3 | Cc1cc(N/C(=N/C(C)(C)C)Nc2ccccc2)c2ccccc2n1 | 40 mg/kg | 43.9% | 34%
4 | Cc1cc(N/C(=N/C(C)(C)C)Nc2nc(C)c(C)s2)c2ccccc2n1 | > 1000 mg/kg | 64.2% | 19%
5 | CCC(C)(C)/N=C(\Nc1ncccn1)Nc1nccs1 | > 1000 mg/kg | 27.5% | 20%
6 | Cc1cc(N/C(=N/C2CCCCC2)Nc2nncs2)c2ccccc2n1 | 250 mg/kg | 15.1% | 40%
7 | COc1cc(N/C(=N\C(C)(C)C)Nc2nccs2)c2ncccc2c1 | > 1000 mg/kg | 5% | 
8 | CC(C)(C)/N=C(/Nc1nccs1)Nc1cccc2ncccc12 | > 1000 mg/kg | 9% | 21%
9 | CC(C)Cc1cc(N/C(=N/C(C)(C)C)Nc2nccs2)c2ccccc2n1 | 600 mg/kg | 20% | 33%
10 | c1ccc(-c2cc(N/C(=N/C3CCCCC3)Nc3nccs3)c3ccccc3n2)cc1 | > 1000 mg/kg | 14% | 5%
11 | CC(C)(C)/N=C(\Nc1cnc2ccccc2c1)Nc1nccs1 | > 1000 mg/kg | -1% | 36%
12 | Cc1cc(N/C(=N/C2CCC(C)CC2)Nc2nccs2)c2ccccc2n1 (stereo unspecified) | > 1000 mg/kg | 12.6% | 39%
13 | CC(C)c1cc(N/C(=N/C(C)(C)C)Nc2nccs2)c2ccccc2n1 | > 1000 mg/kg | 12.4% | 31%
14 | CC(C)(C)/N=C(\Nc1ccncc1)Nc1nccs1 | 300 mg/kg |  | 15%
15 | Cc1cc(NC(=N)NC2CCCCC2)c2ccccc2n1 | > 1000 mg/kg |  | 
16 | Cc1cc(N/C(=N/C23C[C@H]4C[C@@H](C2)C[C@@H](C3)C4)Nc2nccs2)c2ccccc2n1 | > 1000 mg/kg | 32% | 17%
17 | CC(C)(C)N=C(Nc1nccs1)Nc1nccs1 | > 1000 mg/kg | 13.1% | 49%
18 | Clc1ccc2c(N/C(=N/C3CCCCC3)Nc3nccs3)ccnc2c1 | > 1000 mg/kg | 21.6% | 56%
19 | CC(C)CC(C)(C)/N=C(\Nc1ccncc1)Nc1nccs1 | 800 mg/kg | 1.1% | 22%
20 | Cc1cc(N/C(=N/C2CCCC(C)C2C)Nc2nccs2)c2ccccc2n1.Cl (stereo unspecified) | > 1000 mg/kg | 7% | 47%
21 | Cc1cc(N/C(=N/C2CCCCC2)Nc2ccccn2)c2ccccc2n1 | > 1000 mg/kg | 0.4% | 23%
22 | CC(C)(C)/N=C(\Nc1nccs1)Nc1ccnc2ccccc12 | > 1000 mg/kg | 23.8% | 29%
23 | CC(C)(C)/N=C(\Nc1ccccn1)Nc1nccs1 | > 1000 mg/kg | 6.9% | 83%
24 | Cc1cc(N/C(=N\C2CCCC2)Nc2nccs2)c2ccccc2n1 | 600 mg/kg | 58.7% | 52%

Row | Compound | LD50 [1] | inhibition [2] | Inhibition (Rattus norvegicus)
25 | COc1ccc2nccc(N/C(=N/C(C)(C)C)Nc3nccs3)c2c1 | > 1000 mg/kg | 12.7% | 42%
26 | CCCCC(CC)C/N=C(/Nc1nccs1)Nc1cc(C)nc2ccccc12 (stereo unspecified) | > 1000 mg/kg | 2.1% | 28%
27 | CCCCCCCCCCCCCCCCCC/N=C(\Nc1nccs1)Nc1cc(C)nc2ccccc12.Cl | > 1000 mg/kg | 7% | 5%
28 | Cc1ccc2cccc(N/C(=N\C(C)(C)C)Nc3nccs3)c2n1 | > 1000 mg/kg | 7% | 4%
29 | Cc1cc(NC(=N)NC(C)(C)C)c2ccccc2n1 | 100 mg/kg | 11.7% | 5%
30 | Cc1cc(N/C(=N/C2CCCCC2)Nc2nnc(C)s2)c2ccccc2n1 | > 1000 mg/kg | 36.2% | 56%
31 | Cc1ccc2nccc(N/C(=N/C3CCCCC3)Nc3nccs3)c2c1 | > 1000 mg/kg | 7.2% | 12%
32 | Cc1cc(N/C(=N/CC2CCCCC2)Nc2nccs2)c2ccccc2n1 | > 1000 mg/kg | 21% | 50%
33 | CC(C)Cc1cc(N/C(=N/C2CCCCC2)Nc2nccs2)c2ccccc2n1 | > 1000 mg/kg | 11% | 40%
34 | CC(C)(C)/N=C(\Nc1nccs1)Nc1ccnc2cc(C(F)(F)F)ccc12 | > 1000 mg/kg |  | 32%
35 | Cc1cc(N/C(=N/C2CCCCCC2)Nc2nccs2)c2ccccc2n1 | > 1000 mg/kg | 34.8% | 19%
36 | Cc1cc(N/C(=N/C2CCCCC2)Nc2ncc(C(=O)O)s2)c2ccccc2n1 | > 1000 mg/kg | 8.4% | 30%
37 | CC(C)(C)/N=C(/Nc1nccs1)Nc1cccc2cccnc12 | > 1000 mg/kg | 4.3% | 8%
38 | CC(C)(C)/N=C(/Nc1nccs1)Nc1cccc2cnccc12 | > 1000 mg/kg | -8.8% | 21%
39 | CC/N=C(/Nc1nccs1)Nc1cc(C)nc2ccccc12 | 100 mg/kg | 8% | 56%
40 | Cc1cc(N/C(=N\C(C)C(C)(C)C)Nc2nccs2)c2ccccc2n1 (stereo unspecified) | > 1000 mg/kg | 4% | 36%
41 | CC(C)(C)/N=C(/Nc1nccs1)Nc1nccc2ccccc12 | > 1000 mg/kg | 3.4% | 18%
42 | Cc1ccc2cc(N/C(=N\C(C)(C)C)Nc3nccs3)ccc2n1 | > 1000 mg/kg | 3.7% | 43%
43 | CC(C)(C)/N=C(/Nc1nccs1)Nc1cccc2c(O)cccc12 | > 1000 mg/kg |  | 22%
44 | Cc1nc2ccccc2cc1N/C(=N\C(C)(C)C)Nc1nccs1 | > 1000 mg/kg | 2.3% | 24%
45 | c1ccc2c(N/C(=N/C3CCCCC3)Nc3nccs3)ccnc2c1 | > 1000 mg/kg | 21.2% | 46%
46 | CC(C)(C)/N=C(\Nc1nccs1)Nc1cc(-c2ccccc2)nc2ccccc12 | > 1000 mg/kg | < 10% | 40%
47 | Cc1cc(N/C(=N\C(C)CCCC(C)C)Nc2nccs2)c2ccccc2n1 (stereo unspecified) | > 1000 mg/kg | 1.7% | 25%
48 | Cc1c(Cl)cccc1N/C(=N\C(C)(C)C)Nc1nccs1 | > 1000 mg/kg | 9.5% | 17%

Row | Compound | LD50 [1] | inhibition [2] | Inhibition (Rattus norvegicus)
49 | CC(C)c1cc(N/C(=N/C2CCCCC2)Nc2nccs2)c2ccccc2n1 | > 1000 mg/kg | 0% | 36%
50 | CC(C)(C)/N=C(\Nc1ccc(Cl)cn1)Nc1nccs1 | > 1000 mg/kg | 1% | 31%
51 | Cc1cc(N/C(=N/C(C)(C)C)Nc2nnc(S)s2)c2ccccc2n1 | > 1000 mg/kg | 6% | 16%
52 | Cc1cc(N/C(=N/C(C)(C)C)NCCO)c2ccccc2n1 | 600 mg/kg | 2.8% | 40%
53 | CCCc1cc(N/C(=N/C2CCCCC2)Nc2nccs2)c2ccccc2n1 | > 1000 mg/kg | 56% | 54%
54 | CCC(C)(C)/N=C(\Nc1cccnc1)Nc1nccs1 | > 1000 mg/kg | 0% | 82%
55 | CC(C)(C)/N=C(\Nc1ccc2ccccc2n1)Nc1nccs1 | > 1000 mg/kg |  | 32%
56 | CCc1cc(N/C(=N/C2CCCCC2)Nc2nccs2)c2ccccc2n1 | > 1000 mg/kg | 67% | 24%
57 | Cc1nc2ccccc2c(N/C(=N/C2CCCCC2)Nc2nccs2)c1Cl | > 1000 mg/kg | 8.1% | 19%
58 | Cc1cc(N/C(=N/CC(C)C)Nc2nccs2)c2ccccc2n1 | 1000 mg/kg | 18% | 57%
59 | Cc1cc(N/C(=N/C2CCCCC2)Nc2ccccc2)c2ccccc2n1 | 300 mg/kg | 10% | 38%
60 | CCCc1cc(N/C(=N/C(C)(C)C)Nc2nccs2)c2ccccc2n1 | 600 mg/kg | 74.1% | 51%
61 | CCOC(=O)c1cnc(/N=C(\Nc2cc(C)nc3ccccc23)NC(C)(C)C)s1 | > 1000 mg/kg | 15.8% | 16%
62 | CCC(C)/N=C(/Nc1nccs1)Nc1cc(C)nc2ccccc12 (stereo unspecified) | 400 mg/kg | 10.5% | 57%
63 | Cc1cc(N/C(=N\C(C)(C)C)Nc2nccs2)ccn1 | 250 mg/kg | 14.9% | 13%
64 | Cc1cc(N/C(=N/C2CCCCC2)Nc2nc(C(=O)O)cs2)c2ccccc2n1 | > 1000 mg/kg | 2.9% | 9%
65 | Cc1cc(N/C(=N/C(C)(C)C)Nc2ccccn2)c2ccccc2n1 | > 1000 mg/kg | 30.1% | 36%
66 | Cc1cc(N/C(=N/C(C)(C)C)Nc2nc3ccccc3s2)c2ccccc2n1 | > 1000 mg/kg | 51.8% | 18%
67 | CC(C)(C)/N=C(\N)Nc1nccs1.O=C(O)/C=C\C(=O)O | 600 mg/kg | 29% | 54%
68 | Cc1cc(N/C(=N/C(C)(C)C)Nc2cnccn2)c2ccccc2n1 | > 1000 mg/kg |  | 
69 | Cc1cc(N/C(=N/C2CCCCC2)Nc2nnc(S)s2)c2ccccc2n1 | > 1000 mg/kg | 7% | 36%
70 | Cc1cc(N/C(=N\C(C)(C)CC(C)(C)C)Nc2nccs2)c2ccccc2n1 | > 1000 mg/kg | 49.3% | 25%
